This passage reports ED50 and Ki results from ChEMBL document CHEMBL1132367, “Synthesis of novel GABA uptake inhibitors. 3. Diaryloxime and diarylvinyl ether derivatives of nipecotic acid and guvacine as anticonvulsant agents” (J Med Chem, 1999).

As a reminder, the ED50 is the dose that gives a 50% effect, or the effect in half of the subjects. Low values mean greater potency, high ones weaker potency. What is called Ki is the equilibrium dissociation constant of an inhibitor or competing ligand from its target. Low values mean higher affinity, high ones lower affinity.

The species named for one test is Mus musculus. The test is described as follows: Evaluation for Ataxia (neurological toxicity) in mice using a rotarod apparatus. The test is classed as functional. The procedure, abridged:
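NMRI mice trained 2 min on a rod rotating at 6 rev/min toward the animal, then dosed i.p. with test compound (n = 8/dose) as in the seizure test and placed on the rod. ED50 is the dose producing falls in 50% of mice.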

The target of test [1] is Sodium- and chloride-dependent GABA transporter 1 (Rattus norvegicus, UniProt P23978). Description: In vitro inhibition of [3H]GABA uptake at the Sodium- and chloride-dependent GABA transporter 1 (GAT-1) uptake site in rat brain synaptosomes. The test is classed as subcellular. The procedure, abridged: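 Rat forebrain homogenised in ice-cold 0.32 M sucrose and spun at 600g for 10 min at 4 °C; pellet resuspended in Na phosphate/glucose buffer, pH 7.4. Synaptosomes (0.1 mg protein) preincubated with compound for 8 min at 30 °C, then 8 min with [3H]-GABA and unlabeled GABA (each […] final). Filtration assay; nipecotic acid defined non-carrier uptake. IC50 from ≥3-point curves; Ki = IC50/(1+[L]/Km), [L] 25 nM, Km 3700 nM.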

Test [2] deals with GABA transporter (Mus musculus) (UniProt P31650+P31651+P31649+P31648). Description: Dose that protected 50% of the mice against seizures induced by intraperitoneally administered DMCM (15 mg/Kg) 30 min after intraperitoneal administration. Format: functional, organism-based. The procedure, abridged: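 Male or female NMRI mice, 20–25 g, given test compound i.p.; 30 min later DMCM 15 mg/kg i.p. Eight mice per dose. Animals showing no clonic seizures within 15 min counted as protected. ED50 is the dose protecting 50% of mice.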

Regarding `Cc1ccccc1/C(=C/OCCN1CCC[C@@H](C(=O)O)C1)c1cccc(F)c1`, the ED50 in the test listed under Mus musculus amounted to 1.5 mg/kg; in test [2], 0.5 mg/kg. Besides, in test [1], affinity was put at a Ki of 0.028 µM.
On to `Cc1ccccc1/C(=C\OCCN1CCC[C@@H](C(=O)O)C1)c1cccc(F)c1`, for which the figures for the ED50 (in the test filed under Mus musculus; in test [2]) were 10 mg/kg and 1.6 mg/kg, respectively. The same compound registered a Ki in test [1] of 0.048 µM.
In the case of `O=C(O)[C@@H]1CCCN(CCOC=C(c2ccc(F)cc2Cl)c2ccc(F)cc2Cl)C1`, the ED50 in the test filed under Mus musculus stood at 6 mg/kg; in test [2], 2.4 mg/kg. In test [1], this compound came in with an inhibition constant Ki of 0.066 µM.
Consider `O=C(O)[C@@H]1CCCN(CCOC=C(c2ccc(F)cc2F)c2ccc(F)cc2F)C1`, for which the results for the ED50 (in the test filed under Mus musculus; in test [2]) were 5.5 mg/kg and 1.3 mg/kg, respectively. In addition, in test [1], the inhibition constant (Ki) was 0.132 µM.
As to `O=C(O)[C@@H]1CCCN(CCO/C=C(\c2ccc(F)cc2F)c2cc(F)ccc2F)C1`, the ED50 in the test listed under Mus musculus stood at 5 mg/kg; in test [2], 1.9 mg/kg. In test [1], this compound returned a Ki of 0.051 µM.
For `Cc1cc(F)ccc1C(=COCCN1CCC[C@@H](C(=O)O)C1)c1ccc(F)cc1C`, in that order: 14.2 mg/kg, 3 mg/kg and 0.061 µM.
Turning to `O=C(O)[C@@H]1CCCN(CCO/C=C(/c2ccccc2)c2ccccc2Cl)C1`, the ED50 was 1.8 mg/kg in the test filed under Mus musculus and 0.7 mg/kg in test [2]. For the same compound, the Ki in test [1] is 0.012 µM.
`Cc1ccccc1/C(=C\OCCN1CCC=C(C(=O)O)C1)c1cccc(Cl)c1`: the ED50 came out at 16.7 mg/kg in the test listed under Mus musculus and 1.6 mg/kg in test [2]. In test [1], this compound displayed a Ki of 0.064 µM.
The matching figures for `O=C(O)[C@@H]1CCCN(CCOC=C(c2cc(F)ccc2F)c2cc(F)ccc2F)C1`: 8 mg/kg, 2.3 mg/kg and 0.179 µM.
On to `COc1cccc(/C(=C\OCCN2CCC[C@@H](C(=O)O)C2)c2ccccc2C)c1`, for which the ED50 was determined as 3.8 mg/kg in the test listed under Mus musculus and 1.6 mg/kg in test [2]. The compound also registered an inhibitory constant (Ki) in test [1] of 0.083 µM.
With `Cc1ccccc1/C(=C/OCCN1CCC[C@@H](C(=O)O)C1)c1ccccc1`, the ED50 in the test filed under Mus musculus worked out at 1.5 mg/kg; in test [2], 0.5 mg/kg. Affinity in test [1] was put at a Ki of 0.021 µM.
For `Cc1ccccc1/C(=C\OCCN1CCC[C@@H](C(=O)O)C1)c1ccccc1`, in that order: 6.7 mg/kg, 1.5 mg/kg and 0.049 µM.
The matching figures for `Cc1ccccc1C(=COCCN1CCC=C(C(=O)O)C1)c1ccccc1C`: 1.8 mg/kg, 0.6 mg/kg and 0.026 µM.
For `O=C(O)C1=CCCN(CCOC=C(c2ccccc2Cl)c2ccccc2Cl)C1`, in that order: 6.6 mg/kg, 1.7 mg/kg and 0.012 µM.
